Assay results taken from ChEMBL document CHEMBL2407080, “Synthesis and antifungal activities of cyclic octa-lipopeptide burkholdine analogues” (2013).
Values after ≈ are worked out from the molar mass of the structure shown.

How the values were obtained:
Type in all cases: functional
Aspergillus oryzae = test: Antifungal activity against Aspergillus oryzae 1-Murasaki-1 after 24 hrs by two-fold serial dilution method; conditions: 1-Murasaki-1, 24 h
Procedure, shortened: (§1)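 Broth twofold serial dilution MIC. Organisms were pre-grown 2 days in YPD broth, and the assay was run in YPD. Compound started at […] in medium with 0.1% DMSO, then serially diluted twofold. Each well was inoculated with about 5.0 × 10³ cells and incubated 24 h at 30 °C. MIC is the lowest concentration with no visible growth.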

[1] = Antifungal activity against Candida viswanathii NBRC10321 after 24 hrs by two-fold serial dilution method; procedure, shortened: as §1
Saccharomyces cerevisiae = test: Antifungal activity against Saccharomyces cerevisiae X2180-1A after 24 hrs by two-fold serial dilution method; procedure, shortened: as §1

| SMILES | MIC (Aspergillus oryzae) [µg/mL] | MIC [1] [µg/mL] | MIC (Saccharomyces cerevisiae) [µg/mL] |
| --- | --- | --- | --- |
| CCCCCCCCCCCCNC(=O)[C@H]1CC(=O)N[C@@H](CO)C(=O)N[C@@H](Cc2ccc(O)cc2)C(=O)N[C@H](CC(N)=O)C(=O)NCC(=O)N[C@@H](CC(N)=O)C(=O)N[C@@H](CO)C(=O)N[C@@H](CC(N)=O)C(=O)N1 | 800 (≈ 785 µM) | > 800 | 800 (≈ 785 µM) |
| NC(=O)C[C@@H]1NC(=O)CNC(=O)[C@H](CC(N)=O)NC(=O)[C@H](Cc2ccc(O)cc2)NC(=O)[C@H](CO)NC(=O)CCNC(=O)[C@H](CC(N)=O)NC(=O)[C@H](CO)NC1=O | > 800 | 800 (≈ 990 µM) | > 800 |
| CCCCCCCCCCCCNC(=O)[C@@H]1CC(=O)N[C@@H](CO)C(=O)N[C@@H](Cc2ccc(O)cc2)C(=O)N[C@@H](CC(N)=O)C(=O)NCC(=O)N[C@@H](CC(N)=O)C(=O)N[C@@H](CO)C(=O)N[C@@H](CC(N)=O)C(=O)N1 | 200 (≈ 196 µM) | > 800 | 800 (≈ 785 µM) |
| CCCCCCCCCCCCNC(=O)[C@@H]1CC(=O)N[C@H](CO)C(=O)N[C@@H](Cc2ccc(O)cc2)C(=O)N[C@@H](CC(N)=O)C(=O)NCC(=O)N[C@@H](CC(N)=O)C(=O)N[C@@H](CO)C(=O)N[C@@H](CC(N)=O)C(=O)N1 | > 800 | > 800 | 400 (≈ 392 µM) |
| CCCCCCCCCCCCNC(=O)[C@H]1CC(=O)N[C@@H](CO)C(=O)N[C@H](Cc2ccc(O)cc2)C(=O)N[C@H](CC(N)=O)C(=O)NCC(=O)N[C@@H](CC(N)=O)C(=O)N[C@@H](CO)C(=O)N[C@@H](CC(N)=O)C(=O)N1 | 100 (≈ 98.1 µM) | > 800 | 50 (≈ 49.1 µM) |
| CCCCCCCCCCCCNC(=O)[C@@H]1CC(=O)N[C@@H](CO)C(=O)N[C@H](Cc2ccc(O)cc2)C(=O)N[C@@H](CC(N)=O)C(=O)NCC(=O)N[C@@H](CC(N)=O)C(=O)N[C@@H](CO)C(=O)N[C@@H](CC(N)=O)C(=O)N1 | 400 (≈ 392 µM) | 800 (≈ 785 µM) | > 800 |
| CCCCCCCCCCCCNC(=O)[C@H]1CC(=O)N[C@@H](CO)C(=O)N[C@H](Cc2ccc(O)cc2)C(=O)N[C@@H](CC(N)=O)C(=O)NCC(=O)N[C@@H](CC(N)=O)C(=O)N[C@@H](CO)C(=O)N[C@@H](CC(N)=O)C(=O)N1 | > 800 | > 800 | 800 (≈ 785 µM) |
| NC(=O)C[C@@H]1NC(=O)CNC(=O)[C@@H](CC(N)=O)NC(=O)[C@@H](Cc2ccc(O)cc2)NC(=O)[C@@H](CO)NC(=O)CCNC(=O)[C@H](CC(N)=O)NC(=O)[C@H](CO)NC1=O | 800 (≈ 990 µM) | > 800 | 800 (≈ 990 µM) |
| CCCCCCCCCCCCNC(=O)[C@@H]1CC(=O)N[C@H](CO)C(=O)N[C@H](Cc2ccc(O)cc2)C(=O)N[C@@H](CC(N)=O)C(=O)NCC(=O)N[C@@H](CC(N)=O)C(=O)N[C@@H](CO)C(=O)N[C@@H](CC(N)=O)C(=O)N1 | 800 (≈ 785 µM) | > 800 | > 800 |
| C[C@@H]1[C@H](O)[C@@H](C)/C=C/C=C/C=C/C=C/C=C/C=C/C=C/[C@H](O[C@@H]2O[C@H](C)[C@@H](O)[C@H](N)[C@@H]2O)C[C@@H]2O[C@](O)(C[C@@H](O)C[C@@H](O)[C@H](O)CC[C@@H](O)C[C@@H](O)CC(=O)O[C@H]1C)C[C@H](O)[C@H]2C(=O)O [AMPHOTERICIN B] |  |  | 0.8 (≈ 0.866 µM) |
| CCCCCCCCCCCCNC(=O)[C@H]1CC(=O)N[C@H](CO)C(=O)N[C@H](Cc2ccc(O)cc2)C(=O)N[C@H](CC(N)=O)C(=O)NCC(=O)N[C@@H](CC(N)=O)C(=O)N[C@@H](CO)C(=O)N[C@@H](CC(N)=O)C(=O)N1 | 800 (≈ 785 µM) | > 800 | 400 (≈ 392 µM) |
| CCCCCCCCCCCCNC(=O)[C@@H]1CC(=O)N[C@@H](CO)C(=O)N[C@@H](Cc2ccc(O)cc2)C(=O)N[C@H](CC(N)=O)C(=O)NCC(=O)N[C@@H](CC(N)=O)C(=O)N[C@@H](CO)C(=O)N[C@@H](CC(N)=O)C(=O)N1 | 400 (≈ 392 µM) | 800 (≈ 785 µM) | > 800 |
| CCCCCCCCCCC[C@H](O)[C@H](O)[C@H](O)C[C@H]1CC(=O)N[C@@H](CO)C(=O)N[C@H]([C@H](O)c2ccc(O)cc2)C(=O)N[C@H](CC(N)=O)C(=O)NCC(=O)N[C@@H](CC(N)=O)C(=O)N[C@@H](CO)C(=O)N[C@@H]([C@H](O)C(N)=O)C(=O)N1 |  |  | 1.6 (≈ 1.46 µM) |
| CCCCCCCCCCCCNC(=O)[C@H]1CC(=O)N[C@@H](CO)C(=O)N[C@@H](Cc2ccc(O)cc2)C(=O)N[C@@H](CC(N)=O)C(=O)NCC(=O)N[C@@H](CC(N)=O)C(=O)N[C@@H](CO)C(=O)N[C@@H](CC(N)=O)C(=O)N1 | > 800 | > 800 | 200 (≈ 196 µM) |

More lines, in order of falling MIC (Saccharomyces cerevisiae), values ahead:

| MIC (Aspergillus oryzae) [µg/mL] | MIC [1] [µg/mL] | MIC (Saccharomyces cerevisiae) [µg/mL] | SMILES |
| --- | --- | --- | --- |
| 800 (≈ 785 µM) | > 800 | 800 (≈ 785 µM) | CCCCCCCCCCCCNC(=O)[C@H]1CC(=O)N[C@H](CO)C(=O)N[C@H](Cc2ccc(O)cc2)C(=O)N[C@@H](CC(N)=O)C(=O)NCC(=O)N[C@@H](CC(N)=O)C(=O)N[C@@H](CO)C(=O)N[C@@H](CC(N)=O)C(=O)N1 |
| 400 (≈ 392 µM) | > 800 | 800 (≈ 785 µM) | CCCCCCCCCCCCNC(=O)[C@@H]1CC(=O)N[C@@H](CO)C(=O)N[C@H](Cc2ccc(O)cc2)C(=O)N[C@H](CC(N)=O)C(=O)NCC(=O)N[C@@H](CC(N)=O)C(=O)N[C@@H](CO)C(=O)N[C@@H](CC(N)=O)C(=O)N1 |
| > 800 | > 800 | 800 (≈ 990 µM) | NC(=O)C[C@@H]1NC(=O)CNC(=O)[C@@H](CC(N)=O)NC(=O)[C@H](Cc2ccc(O)cc2)NC(=O)[C@@H](CO)NC(=O)CCNC(=O)[C@H](CC(N)=O)NC(=O)[C@H](CO)NC1=O |
| > 800 | > 800 | 400 (≈ 392 µM) | CCCCCCCCCCCCNC(=O)[C@H]1CC(=O)N[C@H](CO)C(=O)N[C@@H](Cc2ccc(O)cc2)C(=O)N[C@@H](CC(N)=O)C(=O)NCC(=O)N[C@@H](CC(N)=O)C(=O)N[C@@H](CO)C(=O)N[C@@H](CC(N)=O)C(=O)N1 |
| 400 (≈ 392 µM) | > 800 | 400 (≈ 392 µM) | CCCCCCCCCCCCNC(=O)[C@H]1CC(=O)N[C@H](CO)C(=O)N[C@@H](Cc2ccc(O)cc2)C(=O)N[C@H](CC(N)=O)C(=O)NCC(=O)N[C@@H](CC(N)=O)C(=O)N[C@@H](CO)C(=O)N[C@@H](CC(N)=O)C(=O)N1 |
| 100 (≈ 98.1 µM) | 400 (≈ 392 µM) | 50 (≈ 49.1 µM) | CCCCCCCCCCCCNC(=O)[C@@H]1CC(=O)N[C@H](CO)C(=O)N[C@@H](Cc2ccc(O)cc2)C(=O)N[C@H](CC(N)=O)C(=O)NCC(=O)N[C@@H](CC(N)=O)C(=O)N[C@@H](CO)C(=O)N[C@@H](CC(N)=O)C(=O)N1 |
| 50 (≈ 49.1 µM) | 800 (≈ 785 µM) | 25 (≈ 24.5 µM) | CCCCCCCCCCCCNC(=O)[C@@H]1CC(=O)N[C@H](CO)C(=O)N[C@H](Cc2ccc(O)cc2)C(=O)N[C@H](CC(N)=O)C(=O)NCC(=O)N[C@@H](CC(N)=O)C(=O)N[C@@H](CO)C(=O)N[C@@H](CC(N)=O)C(=O)N1 |
